Assay results: ChEMBL document CHEMBL2016434, “Exploiting the P-1 pocket of BRCT domains toward a structure guided inhibitor design” (ACS Med Chem Lett, 2011)
The source made the active and inactive calls. The calls are words filed in the database; no cut-off is given here. Non-standard residues stand in square brackets, D forms with d. Residues, ends and D or L forms follow the SMILES beside them. *: point of attachment. Benzoyl(3-Ph) = O=C(c1cccc(-c2ccccc2)c1)*; 2Nal = N[C@@H](Cc1ccc2ccccc2c1)C(=O)O; d2Nal = N[C@H](Cc1ccc2ccccc2c1)C(=O)O; Pentanoyl(5-Ph) = O=C(CCCCc1ccccc1)*; Butanoyl(4-Ph) = O=C(CCCc1ccccc1)*; Hydrocinnamoyl = O=C(CCc1ccccc1)*; pS = N[C@@H](COP(=O)(O)O)C(=O)O; X1 = O=C(C/C=C/c1ccccc1)*

Tests used:
[1] = biological target: T1, Breast cancer type 1 susceptibility protein (Homo sapiens, UniProt P38398); test: Inhibition of BRCT domain of His-tagged BRCA1 after 1 min by competitive fluorescence polarization assay
Target sequence in this assay (P38398 whole entry, the tested form may be a part): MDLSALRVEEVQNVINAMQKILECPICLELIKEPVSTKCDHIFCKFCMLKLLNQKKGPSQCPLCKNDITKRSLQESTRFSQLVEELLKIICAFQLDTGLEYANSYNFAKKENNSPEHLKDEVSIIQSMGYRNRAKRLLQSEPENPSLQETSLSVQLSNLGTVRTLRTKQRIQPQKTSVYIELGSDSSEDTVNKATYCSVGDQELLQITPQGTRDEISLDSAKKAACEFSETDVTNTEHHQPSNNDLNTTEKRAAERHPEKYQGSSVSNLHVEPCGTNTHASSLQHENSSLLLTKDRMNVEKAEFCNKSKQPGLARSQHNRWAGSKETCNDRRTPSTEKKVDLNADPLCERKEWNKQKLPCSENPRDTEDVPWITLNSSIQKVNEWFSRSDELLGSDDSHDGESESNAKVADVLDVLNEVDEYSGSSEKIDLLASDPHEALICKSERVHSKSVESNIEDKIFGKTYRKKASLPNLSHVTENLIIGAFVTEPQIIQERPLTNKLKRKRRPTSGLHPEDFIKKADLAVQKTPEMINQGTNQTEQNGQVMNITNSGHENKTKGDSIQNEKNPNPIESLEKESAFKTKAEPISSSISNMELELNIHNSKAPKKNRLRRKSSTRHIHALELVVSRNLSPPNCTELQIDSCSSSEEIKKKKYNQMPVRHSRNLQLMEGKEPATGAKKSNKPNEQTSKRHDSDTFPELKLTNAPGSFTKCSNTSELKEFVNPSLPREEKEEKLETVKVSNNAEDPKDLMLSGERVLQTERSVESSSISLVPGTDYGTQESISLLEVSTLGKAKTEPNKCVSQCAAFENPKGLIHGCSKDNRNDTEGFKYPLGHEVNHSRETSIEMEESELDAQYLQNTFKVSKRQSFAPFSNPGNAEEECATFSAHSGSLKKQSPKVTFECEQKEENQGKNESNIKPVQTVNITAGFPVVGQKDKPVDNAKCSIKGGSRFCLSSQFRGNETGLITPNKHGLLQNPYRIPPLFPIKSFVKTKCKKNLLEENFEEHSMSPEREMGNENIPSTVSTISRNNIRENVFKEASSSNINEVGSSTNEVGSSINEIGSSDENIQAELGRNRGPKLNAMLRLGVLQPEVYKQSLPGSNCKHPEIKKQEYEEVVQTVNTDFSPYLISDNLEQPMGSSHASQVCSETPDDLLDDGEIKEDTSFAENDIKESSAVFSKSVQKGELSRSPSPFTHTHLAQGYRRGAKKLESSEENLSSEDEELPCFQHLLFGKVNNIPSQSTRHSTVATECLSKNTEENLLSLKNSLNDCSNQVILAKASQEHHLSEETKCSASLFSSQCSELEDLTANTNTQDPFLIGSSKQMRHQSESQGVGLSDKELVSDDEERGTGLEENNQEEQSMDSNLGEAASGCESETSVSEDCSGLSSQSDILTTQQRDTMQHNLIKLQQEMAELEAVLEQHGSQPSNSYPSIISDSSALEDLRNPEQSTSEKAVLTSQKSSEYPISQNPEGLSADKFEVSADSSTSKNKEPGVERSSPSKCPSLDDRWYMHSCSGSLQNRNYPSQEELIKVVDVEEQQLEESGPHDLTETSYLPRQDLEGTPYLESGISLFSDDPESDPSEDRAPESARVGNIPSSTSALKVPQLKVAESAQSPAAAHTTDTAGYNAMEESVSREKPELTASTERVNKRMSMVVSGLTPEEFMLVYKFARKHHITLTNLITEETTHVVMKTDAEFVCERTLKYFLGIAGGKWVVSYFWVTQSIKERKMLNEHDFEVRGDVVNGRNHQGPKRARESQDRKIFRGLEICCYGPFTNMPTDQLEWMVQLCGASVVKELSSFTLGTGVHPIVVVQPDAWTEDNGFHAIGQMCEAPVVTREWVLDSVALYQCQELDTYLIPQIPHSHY

[2] = biological target: T1, Breast cancer type 1 susceptibility protein; test: Displacement of phospho-BACH1 protein from BRCT domain of BRCA1 at 0.5 to 5000 uM by PAGE analysis
Method in brief: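 Phospho-BACH1 peptide immobilized on streptavidin–agarose beads was incubated with BRCT-BRCA1 together with the competing peptide mimics. Beads were then isolated and the bound protein resolved by polyacrylamide gel electrophoresis, followed by phosphor-screen exposure. Relative band intensities were quantified, and pulldown IC50 values were obtained by curve fitting.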
Target sequence in this assay (P38398 whole entry, looked up, the tested form may be a part): as the sequence (P38398 whole entry, the tested form may be a part) above

`CC(=O)N[C@@H](Cc1ccc2ccccc2c1)C(=O)N[C@@H](COP(=O)(O)O)C(=O)N1CCC[C@H]1C(=O)N[C@H](C(=O)N[C@@H](Cc1ccccc1)C(N)=O)[C@@H](C)O` (Ac-[2Nal][pS]PTF-NH2) showed a Ki [1] of 1240 nM.

`CC(=O)N[C@@H](Cc1ccc2ccccc2c1)C(=O)N[C@@H](COP(=O)(O)O)C(=O)N1CCC[C@H]1C(=O)N[C@H](C(=O)N[C@@H](Cc1ccccc1)C(N)=O)C(C)C` (Ac-[2Nal][pS]PVF-NH2) showed a Ki [1] of 540 nM.

`CC(=O)N[C@@H](Cc1ccc2ccccc2c1)C(=O)N[C@@H](COP(=O)(O)O)C(=O)N1CCC[C@H]1C(=O)N[C@H](C(=O)N[C@@H](Cc1ccccc1)C(=O)O)C(C)C` (Ac-[2Nal][pS]PVF-OH) gave a Ki [1] of 130 nM.

Molecule `CC(=O)N[C@H](Cc1ccc2ccccc2c1)C(=O)N[C@@H](COP(=O)(O)O)C(=O)N1CCC[C@H]1C(=O)N[C@H](C(=O)N[C@@H](Cc1ccccc1)C(N)=O)[C@@H](C)O` (Ac-[d2Nal][pS]PTF-NH2) has a Ki [1] of 19400 nM.

For `CC(C)[C@H](NC(=O)[C@@H]1CCCN1C(=O)[C@H](COP(=O)(O)O)NC(=O)CCc1ccccc1)C(=O)N[C@@H](Cc1ccccc1)C(=O)O` (Hydrocinnamoyl-[pS]PVF-OH), the Ki [1] was 100 nM.

In the case of `CC(C)[C@H](NC(=O)[C@@H]1CCCN1C(=O)[C@H](COP(=O)(O)O)NC(=O)C/C=C/c1ccccc1)C(=O)N[C@@H](Cc1ccccc1)C(=O)O` (X1-[pS]PVF-OH), the Ki [1] is reported as 40 nM and the Activity [2] is reported as “Active”.

`CC(C)[C@H](NC(=O)[C@@H]1CCCN1C(=O)[C@H](COP(=O)(O)O)NC(=O)c1cccc(-c2ccccc2)c1)C(=O)N[C@@H](Cc1ccccc1)C(=O)O` ({Benzoyl(3-Ph)}-[pS]PVF-OH) was tested, and the Ki [1] was 80 nM and the Activity [2] was “Active”.

With `CC(C)[C@H](NC(=O)[C@@H]1CCCN1C(=O)[C@H](COP(=O)(O)O)NC(=O)CCCc1ccccc1)C(=O)N[C@@H](Cc1ccccc1)C(=O)O` ({Butanoyl(4-Ph)}-[pS]PVF-OH) the Ki [1] was 500 nM.

`CC(C)[C@H](NC(=O)[C@@H]1CCCN1C(=O)[C@H](COP(=O)(O)O)NC(=O)CCCCc1ccccc1)C(=O)N[C@@H](Cc1ccccc1)C(=O)O` ({Pentanoyl(5-Ph)}-[pS]PVF-OH) showed a Ki [1] of 12000 nM.
